# In ChEMBL document CHEMBL1944582, “Pyrazolopyridine Inhibitors of B-Raf(V600E). Part 1: The Development of Selective, Orally Bioavailable, and Efficacious Inhibitors” (ACS Med Chem Lett, 2011):
# Test system: not listed separately
# Experiment: Plasma protein binding in CD-1 mouse
# Assay type: ADME, cell-free
# Settings: read-out: PPB (converted)
row,SMILES,fraction unbound
1,CCCS(=O)(=O)Nc1ccc(F)c(C(=O)Nc2cnc3[nH]nc(N(C)C)c3c2)c1F,0.092
2,CCCS(=O)(=O)Nc1ccc(F)c(C(=O)Nc2cnc3[nH]nc(Br)c3c2)c1F,0.016

# Test system: not listed separately
# Experiment: AUC in CD-1 mouse at 30 mg/kg, po
# Assay type: ADME, organism-based
# Parameters: dose 30 mg/kg, route oral
# Settings: plasma
# How it was run: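 Single oral dose given to mice as a solution in 40% PEG400/10% ethanol/50% water, at 30 mg/kg or 100 mg/kg. Exposure is reported as AUC in μg h/mL.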
row,SMILES,AUC [ng·h/mL]
1,CCCS(=O)(=O)Nc1ccc(F)c(C(=O)Nc2cnc3[nH]nc(N(C)C)c3c2)c1F,1090
2,CCCS(=O)(=O)Nc1ccc(F)c(C(=O)Nc2cnc3[nH]nc(Br)c3c2)c1F,52500

# Test system: COLO 205
# Experiment: Cytotoxicity against human COLO205 cells after 4 days by CellTiter-Glo assay
# Assay type: functional, cell-based
# Settings: COLO 205, 96 h
row,SMILES,EC50 [nM]
1,CCCS(=O)(=O)Nc1ccc(F)c(C(=O)c2c[nH]c3ncc(-c4ccc(Cl)cc4)cc23)c1F [VEMURAFENIB],240

# Test system: not listed separately
# Experiment: Aqueous solubility of the compound in phosphate buffer at pH 6.5 after 24 hrs by HPLC analysis
# Assay type: physicochemical
# Settings: not given
row,SMILES,solubility at 24 h [µg/mL]
1,CCCS(=O)(=O)Nc1ccc(F)c(C(=O)Nc2cnc3[nH]nc(N(C)C)c3c2)c1F,290
2,CCCS(=O)(=O)Nc1ccc(F)c(C(=O)Nc2cnc3[nH]nc(Br)c3c2)c1F,1

# Target: T1, Serine/threonine-protein kinase B-raf (Homo sapiens, UniProt P15056, V600E)
# Experiment: Inhibition of B-Raf V600E mutant-mediated Erk phosphorylation in human A375 cells after 1 hr by fluorescence analysis
# Assay type: cell-based, A-375
# Settings: not given
# How it was run: (§1)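 Cells were not stimulated, and inhibition was read against their basal ERK phosphorylation. This was the mechanistic cellular assay, run in both Malme-3M and A375 lines.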
# T1 sequence (P15056 2-766 V600E limits assumed): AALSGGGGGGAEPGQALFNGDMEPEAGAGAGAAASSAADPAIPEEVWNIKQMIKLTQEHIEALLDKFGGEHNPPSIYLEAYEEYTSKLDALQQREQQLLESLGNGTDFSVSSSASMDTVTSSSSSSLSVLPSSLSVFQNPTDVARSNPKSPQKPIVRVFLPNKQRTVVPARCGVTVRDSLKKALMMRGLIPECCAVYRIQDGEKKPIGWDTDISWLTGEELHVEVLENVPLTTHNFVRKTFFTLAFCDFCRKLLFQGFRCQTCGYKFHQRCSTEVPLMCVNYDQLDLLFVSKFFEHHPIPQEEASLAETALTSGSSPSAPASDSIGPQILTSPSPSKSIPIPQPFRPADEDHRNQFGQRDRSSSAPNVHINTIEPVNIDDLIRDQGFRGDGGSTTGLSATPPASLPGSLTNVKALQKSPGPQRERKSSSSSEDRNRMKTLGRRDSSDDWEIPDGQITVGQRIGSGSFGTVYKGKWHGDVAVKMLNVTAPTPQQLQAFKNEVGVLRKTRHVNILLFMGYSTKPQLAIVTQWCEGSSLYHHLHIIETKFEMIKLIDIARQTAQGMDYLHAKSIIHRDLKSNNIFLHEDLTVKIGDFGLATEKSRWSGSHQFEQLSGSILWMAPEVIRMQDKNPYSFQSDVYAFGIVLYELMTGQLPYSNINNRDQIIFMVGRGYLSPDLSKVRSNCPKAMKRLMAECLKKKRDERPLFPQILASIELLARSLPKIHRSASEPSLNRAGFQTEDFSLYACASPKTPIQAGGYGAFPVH
row,SMILES,IC50 [nM]
1,CCCS(=O)(=O)Nc1ccc(F)c(C(=O)Nc2ccc(N)nc2)c1F,> 3000
2,CCCS(=O)(=O)Nc1ccc(F)c(C(=O)Nc2cnc3[nH]cnc3c2)c1F,> 3000
3,CCCS(=O)(=O)Nc1ccc(F)c(C(=O)Nc2cnc(N)c(Br)c2)c1F,1200
4,CCCS(=O)(=O)Nc1ccc(F)c(C(=O)Nc2cnc3[nH]nc(N(C)C)c3c2)c1F,650
5,CCCS(=O)(=O)Nc1ccc(F)c(C(=O)Nc2cnc3[nH]nc(Br)c3c2)c1F,260
6,CCCS(=O)(=O)Nc1ccc(F)c(C(=O)Nc2cccnc2)c1F,> 3000

# Target: T1, Serine/threonine-protein kinase B-raf
# Experiment: Inhibition of B-Raf V600E mutant-mediated Erk phosphorylation in human MALME-3M cells after 1 hr by fluorescence analysis
# Assay type: cell-based
# Settings: not given
# How it was run: as §1
row,SMILES,IC50 [nM]
1,CCCS(=O)(=O)Nc1ccc(F)c(C(=O)Nc2ccc(N)nc2)c1F,2400
2,CCCS(=O)(=O)Nc1ccc(F)c(C(=O)Nc2cnc3[nH]cnc3c2)c1F,2400
3,CCCS(=O)(=O)Nc1ccc(F)c(C(=O)Nc2cnc(N)c(Br)c2)c1F,310
4,CCCS(=O)(=O)Nc1ccc(F)c(C(=O)Nc2cnc3[nH]nc(N(C)C)c3c2)c1F,40
5,CCCS(=O)(=O)Nc1ccc(F)c(C(=O)Nc2cnc3[nH]nc(Br)c3c2)c1F,44
6,CCCS(=O)(=O)Nc1ccc(F)c(C(=O)Nc2cccnc2)c1F,6700

# Test system: not listed separately
# Experiment: Aqueous solubility of the compound in phosphate buffer at pH 7.4 after 24 hrs by HPLC analysis
# Assay type: physicochemical
# Settings: not given
row,SMILES,solubility at 24 h [µg/mL]
1,CCCS(=O)(=O)Nc1ccc(F)c(C(=O)Nc2cnc3[nH]nc(N(C)C)c3c2)c1F,450
2,CCCS(=O)(=O)Nc1ccc(F)c(C(=O)Nc2cnc3[nH]nc(Br)c3c2)c1F,3

# Target: T1, Serine/threonine-protein kinase B-raf
# Experiment: Inhibition of full length human B-Raf V600E mutant expressed in baculovirus infected insect cells assessed as [gamma-33P]incorporation into MEK after 60 mins by scintillation counting
# Settings: not given
row,SMILES,IC50 [nM]
1,CCCS(=O)(=O)Nc1ccc(F)c(C(=O)Nc2ccc(N)nc2)c1F,920
2,CCCS(=O)(=O)Nc1ccc(F)c(C(=O)Nc2cnc3[nH]cnc3c2)c1F,61
3,CCCS(=O)(=O)Nc1ccc(F)c(C(=O)Nc2cnc3[nH]nc(N(C)C)c3c2)c1F,8.2
4,CCCS(=O)(=O)Nc1ccc(F)c(C(=O)Nc2cnc3[nH]nc(Br)c3c2)c1F,4
5,CCCS(=O)(=O)Nc1ccc(F)c(C(=O)Nc2cccnc2)c1F,3900
